Measurements from ChEMBL document CHEMBL1667864, “Synthesis and biological assay of 4-aryl-6-chloro-quinoline derivatives as novel non-nucleoside anti-HBV agents” (Bioorg Med Chem, 2011).

Key:
Hepatitis B virus [1] = experiment: Antiviral activity against HBV infected in human HepG 2.215 cells assessed as inhibition of DNA replication by RT-PCR analysis; assay type: functional, organism-based; settings: HepG2.2.15
How it was run: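 HepG 2.2.15 cells were seeded at 5 × 10⁵ per well, with medium changed every 2 days. After 6 days, compounds were added and fresh medium was fed every other day for another 6 days. Total DNA was isolated from collected cells, and HBV DNA was quantified by real-time PCR. IC₅₀ is the concentration giving 50% inhibition of HBV DNA replication.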

[2] = Selectivity index, CC50 for human HepG 2.215 cells to IC50 for HBV infected in human HepG 2.215 cells assessed as inhibition of DNA replication; assay type: functional
How it was run: (§1)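 SI calculated as CC₅₀ (concentration killing 50% of HepG 2.2.15 cells) divided by IC₅₀ (50% inhibition of HBV DNA replication, HBeAg or HBsAg secretion).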

[3] = Cytotoxicity against human HepG2(2.2.15) cells; assay type: cell-based
Hepatitis B virus [4] = experiment: Antiviral activity against HBV infected in human HepG 2.215 cells assessed as inhibition of HBeAg secretion by ELISA; assay type: functional, organism-based; settings: HepG2.2.15
Hepatitis B virus [5] = experiment: Antiviral activity against HBV infected in human HepG 2.215 cells assessed as inhibition of HBsAg secretion by ELISA; assay type: functional, organism-based; settings: HepG2.2.15
[6] = Selectivity index, CC50 for human HepG 2.215 cells to IC50 for HBV infected in human HepG 2.215 cells assessed as inhibition of HBeAg secretion; assay type: functional; how it was run: as §1
[7] = Selectivity index, CC50 for human HepG 2.215 cells to IC50 for HBV infected in human HepG 2.215 cells assessed as inhibition of HBsAg secretion; assay type: functional; how it was run: as §1

Structure (SMILES) | IC50 (Hepatitis B virus [1]) | Selectivity Index [2] | CC50 [3] | IC50 (Hepatitis B virus [4]) | IC50 (Hepatitis B virus [5]) | Selectivity Index [6] | Selectivity Index [7]
CC(C)(C)[Si](OCCc1c(Nn2nnc3ccccc32)nc2ccc(Cl)cc2c1-c1ccccc1Cl)(c1ccccc1)c1ccccc1 | 4.4 µM | >284.5 | > 1250 µM | > 1250 µM | > 1250 µM | – | –
CS(=O)(=O)OCCc1c(OS(C)(=O)=O)nc2ccc(Cl)cc2c1-c1ccccc1Cl | 6.8 µM | 118.2 | 804 µM | 367 µM | 16.5 µM | 2.2 | 48.6
C[C@H](Cn1cnc2c(N)ncnc21)OCP(=O)(O)O [TENOFOVIR ANHYDROUS] | 0.54 µM | >3222 | > 1740 µM | – | 1450 µM | >1.5 | >1.2
CC(C)(C)[Si](OCCc1c(OCc2c(Cl)cccc2Cl)nc2ccc(Cl)cc2c1-c1ccccc1Cl)(c1ccccc1)c1ccccc1 | > 1030 µM | – | > 1030 µM | > 1030 µM | > 1030 µM | – | –
OCCc1c(N2CCNCC2)nc2ccc(Cl)cc2c1-c1ccccc1Cl | > 5 µM | – | < 5 µM | > 5 µM | > 5 µM | <1 | <1
OCCc1c(N2CCOCC2)nc2ccc(Cl)cc2c1-c1ccccc1Cl | > 1590 µM | – | > 1590 µM | > 1590 µM | 323 µM | – | >4.9
OCCc1c(Nn2nnc3ccccc32)nc2ccc(Cl)cc2c1-c1ccccc1Cl | 8.3 µM | 10 | 82.4 µM | 111 µM | 37.7 µM | <1 | 2.2
OCCc1c(OCc2c(F)cccc2F)nc2ccc(Cl)cc2c1-c1ccccc1Cl | 4.8 µM | 22.7 | 109 µM | 1630 µM | 43.5 µM | <1 | 2.5
CC(C)(C)[Si](OCCc1c(N2CCCCC2)nc2ccc(Cl)cc2c1-c1ccccc1Cl)(c1ccccc1)c1ccccc1 | 6.7 µM | >143.7 | > 969 µM | > 969 µM | > 969 µM | – | –
COc1nc2ccc(Cl)cc2c(-c2ccccc2Cl)c1CCO | 6.9 µM | 20.5 | 141 µM | > 2710 µM | 66.3 µM | <1 | 2.1
[N-]=[N+]=NCCc1c(N=[N+]=[N-])nc2ccc(Cl)cc2c1-c1ccccc1Cl | 4.5 µM | >551.2 | > 2480 µM | > 2480 µM | > 2480 µM | – | –
CC(C)(C)[Si](OCCc1c(N2CCNCC2)nc2ccc(Cl)cc2c1-c1ccccc1Cl)(c1ccccc1)c1ccccc1 | 42.8 µM | <4.43 | < 18.8 µM | > 1170 µM | 18.8 µM | <1 | <1
OCCc1c(Cl)nc2ccc(Cl)cc2c1-c1ccccc1Cl | 9.8 µM | 4.3 | 42.5 µM | 11.3 µM | 45.3 µM | 3.8 | <1
CC(C)(C)[Si](OCCc1c(OS(=O)(=O)C(F)(F)F)nc2ccc(Cl)cc2c1-c1ccccc1Cl)(c1ccccc1)c1ccccc1 | > 1560 µM | – | > 1560 µM | 767 µM | 454 µM | 2 | >3.4
ClCCc1c(Cl)nc2ccc(Cl)cc2c1-c1ccccc1Cl | 19 µM | >73.8 | > 1400 µM | > 1400 µM | > 1400 µM | – | –
O=c1[nH]c2ccc(Cl)cc2c(-c2ccccc2Cl)c1CCO | 72.1 µM | 5.4 | 388 µM | 340 µM | 70.2 µM | 1.1 | 5.5
CC(=O)OCCc1c(Cl)nc2ccc(Cl)cc2c1-c1ccccc1Cl | 6.1 µM | 19.1 | 116 µM | 70.9 µM | 147 µM | <1 | <1
OCCc1c(OCc2c(Cl)cccc2Cl)nc2ccc(Cl)cc2c1-c1ccccc1Cl | 17.7 µM | 2.2 | 38.5 µM | 12.2 µM | 18.2 µM | 3.2 | 2.1
CS(=O)(=O)OCCc1c(Cl)nc2ccc(Cl)cc2c1-c1ccccc1Cl | > 882 µM | – | 882 µM | 647 µM | 1020 µM | >1.4 | <1
CC(C)(C)[Si](OCCc1c(OCc2c(F)cccc2F)nc2ccc(Cl)cc2c1-c1ccccc1Cl)(c1ccccc1)c1ccccc1 | > 1870 µM | – | > 1870 µM | > 1870 µM | > 1870 µM | – | –
OCCc1c(N2CCCCC2)nc2ccc(Cl)cc2c1-c1ccccc1Cl | 151 µM | 1 | 155 µM | 50 µM | 37.5 µM | 3.1 | 4.1
CC(C)(C)[Si](OCCc1c(N2CCOCC2)nc2ccc(Cl)cc2c1-c1ccccc1Cl)(c1ccccc1)c1ccccc1 | > 1200 µM | – | > 1200 µM | > 1200 µM | > 1200 µM | – | –
[N-]=[N+]=NCCc1c(Cl)nc2ccc(Cl)cc2c1-c1ccccc1Cl | 16.6 µM | >151.4 | > 2510 µM | > 2510 µM | > 2510 µM | – | –
